Results taken from ChEMBL document CHEMBL5042558, “Selective Macrocyclic Inhibitors of DYRK1A/B” (ACS Med Chem Lett, 2022).
The source made the active and inactive calls. The rule behind the calls is not given here.

Experiments:
[1] = test system: CAL-27; assay: Induction of apoptosis in human CAL-27 cells assessed as BCL-xL level at 10 uM after 24 hrs by Immunoblot analysis relative to control; assay type: functional
[2] = test system: CAL-27; assay: Induction of apoptosis in human CAL-27 cells assessed as PARP level at 10 uM after 24 hrs by Immunoblot analysis relative to control; assay type: functional
[3] = test system: CAL-27; assay: Induction of apoptosis in human CAL-27 cells assessed as decrease in FOXO3A phosphorylation at serine 253 residue at 0.5 uM after 24 hrs by Immunoblot analysis relative to control; assay type: functional; parameters: scale not given: the % may be the effect or the level left
[4] = test system: CAL-27; assay: Induction of apoptosis in human CAL-27 cells assessed as PARP level at 1 uM after 24 hrs by Immunoblot analysis relative to control; assay type: functional
[5] = test system: CAL-27; assay: Induction of apoptosis in human CAL-27 cells assessed as increase in cleaved-PARP level at 10 uM after 24 hrs by Immunoblot analysis relative to control; assay type: functional
[6] = test system: CAL-27; assay: Induction of apoptosis in human CAL-27 cells assessed as decrease in FOXO3A phosphorylation at serine 253 residue at 1 uM after 24 hrs by Immunoblot analysis relative to control; assay type: functional; parameters: scale not given: the % may be the effect or the level left
[7] = test system: HEK-293T; assay: Antiproliferative activity against human HEK293T cells assessed as reduction in cell viability at 10 uM measured after 72 hrs by Celltiter-Glo luminescent assay; assay type: toxicity, cell-based
[8] = target: Cyclin-dependent kinase 8 (Homo sapiens) (UniProt P49336); assay: Inhibition of CDK8 (unknown origin) in human CAL-27 cells measured after 6 hrs by select screen kinase assay; assay type: cell-based
Cyclin-dependent kinase 8 (Homo sapiens), sequence (P49336 whole entry): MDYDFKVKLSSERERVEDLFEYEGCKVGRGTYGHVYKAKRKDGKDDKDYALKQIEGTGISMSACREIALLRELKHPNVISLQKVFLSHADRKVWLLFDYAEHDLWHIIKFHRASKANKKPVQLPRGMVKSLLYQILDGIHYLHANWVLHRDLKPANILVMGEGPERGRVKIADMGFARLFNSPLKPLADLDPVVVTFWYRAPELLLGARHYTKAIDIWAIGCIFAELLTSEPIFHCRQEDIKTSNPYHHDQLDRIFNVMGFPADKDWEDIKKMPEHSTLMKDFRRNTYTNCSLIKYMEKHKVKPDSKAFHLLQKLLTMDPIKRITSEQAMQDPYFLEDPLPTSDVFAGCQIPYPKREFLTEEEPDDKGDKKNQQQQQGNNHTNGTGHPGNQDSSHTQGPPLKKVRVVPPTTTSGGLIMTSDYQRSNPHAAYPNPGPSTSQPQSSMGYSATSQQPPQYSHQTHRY
Outline: (§1)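 Cellular kinase profiling by KiNativ in CAL27 head and neck squamous carcinoma cells. Cells were treated with compound at 1 μM for 6 h, then kinase engagement was profiled across the kinome by KiNativ.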

[9] = test system: CAL-27; assay: Induction of apoptosis in human CAL-27 cells assessed as decrease in FOXO3A phosphorylation at serine 253 residue at 5 uM after 24 hrs by Immunoblot analysis relative to control; assay type: functional; parameters: scale not given: the % may be the effect or the level left
[10] = test system: CAL-27; assay: Induction of apoptosis in human CAL-27 cells assessed as decrease in FOXO3A phosphorylation at serine 253 residue at 10 uM after 24 hrs by Immunoblot analysis relative to control; assay type: functional; parameters: scale not given: the % may be the effect or the level left
[11] = test system: CAL-27; assay: Induction of apoptosis in human CAL-27 cells assessed as decrease in AKT phosphorylation at S473 residue at 1 uM after 24 hrs by Immunoblot analysis relative to control; assay type: functional; parameters: scale not given: the % may be the effect or the level left
[12] = test system: FaDu; assay: Antiproliferative activity against human FaDu cells assessed as reduction in cell viability at 10 uM measured after 72 hrs by Celltiter-Glo luminescent assay; assay type: functional
[13] = test system: CAL-27; assay: Induction of apoptosis in human CAL-27 cells assessed as decrease in AKT phosphorylation at S473 residue at 5 uM after 24 hrs by Immunoblot analysis relative to control; assay type: functional; parameters: scale not given: the % may be the effect or the level left
[14] = target: Cyclin-dependent kinase 19 (Homo sapiens) (UniProt Q9BWU1); assay: Inhibition of […] (unknown origin) in human CAL-27 cells measured after 6 hrs by select screen kinase assay; assay type: cell-based; outline: as §1
[15] = test system: CAL-27; assay: Induction of apoptosis in human CAL-27 cells assessed as decrease in AKT phosphorylation at S473 residue at 0.5 uM after 24 hrs by Immunoblot analysis relative to control; assay type: functional; parameters: scale not given: the % may be the effect or the level left
[16] = test system: CAL-27; assay: Induction of apoptosis in human CAL-27 cells assessed as decrease in AKT phosphorylation at S473 residue at 10 uM after 24 hrs by Immunoblot analysis relative to control; assay type: functional; parameters: scale not given: the % may be the effect or the level left
[17] = test system: CAL-27; assay: Induction of apoptosis in human CAL-27 cells assessed as increase in cleaved-PARP level at 1 uM after 24 hrs by Immunoblot analysis relative to control; assay type: functional
[18] = test system: CAL-27; assay: Induction of apoptosis in human CAL-27 cells assessed as BCL-xL level at 1 uM after 24 hrs by Immunoblot analysis relative to control; assay type: functional
[19] = target: Serine/threonine-protein kinase ATR (Homo sapiens) (UniProt Q13535); assay: Inhibition of ATR (unknown origin) in human CAL-27 cells measured after 6 hrs by select screen kinase assay; assay type: cell-based
Serine/threonine-protein kinase ATR (Homo sapiens), sequence (Q13535 whole entry, looked up): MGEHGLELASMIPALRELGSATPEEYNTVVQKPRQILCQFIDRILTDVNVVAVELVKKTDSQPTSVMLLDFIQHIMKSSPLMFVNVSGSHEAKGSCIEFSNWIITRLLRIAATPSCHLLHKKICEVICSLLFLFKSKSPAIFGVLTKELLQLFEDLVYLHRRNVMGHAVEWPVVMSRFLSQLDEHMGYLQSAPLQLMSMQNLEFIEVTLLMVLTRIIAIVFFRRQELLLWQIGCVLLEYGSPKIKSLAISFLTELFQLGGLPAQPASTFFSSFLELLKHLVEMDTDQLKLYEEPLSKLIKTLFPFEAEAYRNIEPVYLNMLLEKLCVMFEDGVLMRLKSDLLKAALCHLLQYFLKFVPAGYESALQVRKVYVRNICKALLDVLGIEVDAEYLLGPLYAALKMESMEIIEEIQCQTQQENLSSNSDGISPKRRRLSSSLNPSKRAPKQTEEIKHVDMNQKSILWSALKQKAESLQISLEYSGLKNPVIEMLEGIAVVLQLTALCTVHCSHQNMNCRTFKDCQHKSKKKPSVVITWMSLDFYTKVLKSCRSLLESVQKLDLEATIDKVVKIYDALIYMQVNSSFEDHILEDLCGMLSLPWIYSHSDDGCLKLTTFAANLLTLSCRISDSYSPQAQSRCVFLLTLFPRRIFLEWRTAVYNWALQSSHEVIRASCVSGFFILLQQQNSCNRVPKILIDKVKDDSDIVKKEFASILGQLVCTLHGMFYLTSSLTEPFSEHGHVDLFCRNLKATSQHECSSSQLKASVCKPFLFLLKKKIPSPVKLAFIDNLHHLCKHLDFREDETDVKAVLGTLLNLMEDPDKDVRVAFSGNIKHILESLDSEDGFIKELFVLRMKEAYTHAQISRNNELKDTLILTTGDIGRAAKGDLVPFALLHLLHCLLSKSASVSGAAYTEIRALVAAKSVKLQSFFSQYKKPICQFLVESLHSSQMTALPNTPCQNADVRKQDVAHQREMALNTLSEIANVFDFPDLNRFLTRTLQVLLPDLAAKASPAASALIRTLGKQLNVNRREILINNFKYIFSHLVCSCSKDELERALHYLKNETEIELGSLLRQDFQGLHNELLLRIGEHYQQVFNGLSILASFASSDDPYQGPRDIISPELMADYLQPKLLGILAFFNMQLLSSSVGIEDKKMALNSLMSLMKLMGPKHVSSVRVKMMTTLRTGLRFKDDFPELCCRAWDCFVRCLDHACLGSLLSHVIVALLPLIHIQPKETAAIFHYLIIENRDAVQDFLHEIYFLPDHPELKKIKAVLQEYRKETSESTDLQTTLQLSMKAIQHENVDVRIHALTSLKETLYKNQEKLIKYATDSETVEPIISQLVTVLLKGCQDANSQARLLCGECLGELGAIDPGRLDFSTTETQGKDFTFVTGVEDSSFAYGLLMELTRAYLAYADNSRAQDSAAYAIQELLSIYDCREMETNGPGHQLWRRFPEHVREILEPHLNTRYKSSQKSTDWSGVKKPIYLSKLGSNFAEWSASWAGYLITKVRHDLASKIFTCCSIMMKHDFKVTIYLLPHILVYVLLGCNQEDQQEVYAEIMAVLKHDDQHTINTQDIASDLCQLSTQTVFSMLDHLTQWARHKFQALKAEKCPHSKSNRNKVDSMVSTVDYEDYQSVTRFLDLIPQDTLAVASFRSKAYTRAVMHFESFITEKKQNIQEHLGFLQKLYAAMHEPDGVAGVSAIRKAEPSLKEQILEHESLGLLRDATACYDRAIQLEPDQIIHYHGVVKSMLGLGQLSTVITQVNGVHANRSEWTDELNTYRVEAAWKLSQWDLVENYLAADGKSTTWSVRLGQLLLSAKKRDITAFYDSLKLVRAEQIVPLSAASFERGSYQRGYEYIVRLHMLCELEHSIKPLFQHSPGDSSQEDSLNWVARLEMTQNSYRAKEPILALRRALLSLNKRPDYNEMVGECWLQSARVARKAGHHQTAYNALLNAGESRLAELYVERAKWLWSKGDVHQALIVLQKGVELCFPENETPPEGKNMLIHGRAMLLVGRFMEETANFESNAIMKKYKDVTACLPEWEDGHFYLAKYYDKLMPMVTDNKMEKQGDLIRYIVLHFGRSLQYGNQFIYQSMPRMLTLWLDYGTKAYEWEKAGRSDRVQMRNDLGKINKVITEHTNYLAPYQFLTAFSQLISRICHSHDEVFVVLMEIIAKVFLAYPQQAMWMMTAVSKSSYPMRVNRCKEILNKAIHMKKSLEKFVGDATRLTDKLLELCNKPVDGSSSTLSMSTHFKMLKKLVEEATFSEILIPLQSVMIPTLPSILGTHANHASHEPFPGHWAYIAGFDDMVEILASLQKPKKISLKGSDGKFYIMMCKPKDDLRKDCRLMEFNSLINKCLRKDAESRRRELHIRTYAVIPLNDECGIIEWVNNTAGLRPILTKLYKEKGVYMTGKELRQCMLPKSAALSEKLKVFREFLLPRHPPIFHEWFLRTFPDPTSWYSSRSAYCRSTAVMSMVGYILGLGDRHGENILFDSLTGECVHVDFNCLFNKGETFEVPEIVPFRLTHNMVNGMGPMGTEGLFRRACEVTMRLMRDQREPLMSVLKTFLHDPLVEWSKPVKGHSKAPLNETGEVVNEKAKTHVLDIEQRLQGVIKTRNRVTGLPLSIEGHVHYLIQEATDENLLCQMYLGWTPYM

[20] = test system: CAL-27; assay: Antiproliferative activity against human CAL-27 cells assessed as reduction in cell viability at 10 uM measured after 72 hrs by Celltiter-Glo luminescent assay; assay type: functional
[21] = target: Receptor-type tyrosine-protein kinase FLT3 (Homo sapiens, UniProt P36888); assay: Inhibition of FLT3 (unknown origin) at 1 uM by kinome scan method
[22] = Cmax in C57BL/6 mouse at 10 mg/kg, po measured upto 8 hrs by LC-MS/MS analysis; assay type: ADME, organism-based; parameters: route oral, dose 10 mg/kg, time <=8; conditions: in vivo
[23] = Oral bioavailability in C57BL/6 mouse at 10 mg/kg measured upto 8 hrs by LC-MS/MS analysis; assay type: ADME, organism-based; conditions: mouse, in vivo, 10 mg/kg, 8 h
[24] = Clearance in C57BL/6 mouse at 5 mg/kg, iv measured upto 8 hrs by LC-MS/MS analysis; assay type: ADME, organism-based; conditions: in vivo
[25] = Half life in C57BL/6 mouse at 5 mg/kg, iv measured upto 8 hrs by LC-MS/MS analysis; assay type: ADME, organism-based; conditions: in vivo
[26] = target: Myosin light chain kinase, smooth muscle (Homo sapiens, UniProt Q15746); assay: Inhibition of MYLK (unknown origin) at 1 uM by kinome scan method
Myosin light chain kinase, smooth muscle, sequence (Q15746 whole entry): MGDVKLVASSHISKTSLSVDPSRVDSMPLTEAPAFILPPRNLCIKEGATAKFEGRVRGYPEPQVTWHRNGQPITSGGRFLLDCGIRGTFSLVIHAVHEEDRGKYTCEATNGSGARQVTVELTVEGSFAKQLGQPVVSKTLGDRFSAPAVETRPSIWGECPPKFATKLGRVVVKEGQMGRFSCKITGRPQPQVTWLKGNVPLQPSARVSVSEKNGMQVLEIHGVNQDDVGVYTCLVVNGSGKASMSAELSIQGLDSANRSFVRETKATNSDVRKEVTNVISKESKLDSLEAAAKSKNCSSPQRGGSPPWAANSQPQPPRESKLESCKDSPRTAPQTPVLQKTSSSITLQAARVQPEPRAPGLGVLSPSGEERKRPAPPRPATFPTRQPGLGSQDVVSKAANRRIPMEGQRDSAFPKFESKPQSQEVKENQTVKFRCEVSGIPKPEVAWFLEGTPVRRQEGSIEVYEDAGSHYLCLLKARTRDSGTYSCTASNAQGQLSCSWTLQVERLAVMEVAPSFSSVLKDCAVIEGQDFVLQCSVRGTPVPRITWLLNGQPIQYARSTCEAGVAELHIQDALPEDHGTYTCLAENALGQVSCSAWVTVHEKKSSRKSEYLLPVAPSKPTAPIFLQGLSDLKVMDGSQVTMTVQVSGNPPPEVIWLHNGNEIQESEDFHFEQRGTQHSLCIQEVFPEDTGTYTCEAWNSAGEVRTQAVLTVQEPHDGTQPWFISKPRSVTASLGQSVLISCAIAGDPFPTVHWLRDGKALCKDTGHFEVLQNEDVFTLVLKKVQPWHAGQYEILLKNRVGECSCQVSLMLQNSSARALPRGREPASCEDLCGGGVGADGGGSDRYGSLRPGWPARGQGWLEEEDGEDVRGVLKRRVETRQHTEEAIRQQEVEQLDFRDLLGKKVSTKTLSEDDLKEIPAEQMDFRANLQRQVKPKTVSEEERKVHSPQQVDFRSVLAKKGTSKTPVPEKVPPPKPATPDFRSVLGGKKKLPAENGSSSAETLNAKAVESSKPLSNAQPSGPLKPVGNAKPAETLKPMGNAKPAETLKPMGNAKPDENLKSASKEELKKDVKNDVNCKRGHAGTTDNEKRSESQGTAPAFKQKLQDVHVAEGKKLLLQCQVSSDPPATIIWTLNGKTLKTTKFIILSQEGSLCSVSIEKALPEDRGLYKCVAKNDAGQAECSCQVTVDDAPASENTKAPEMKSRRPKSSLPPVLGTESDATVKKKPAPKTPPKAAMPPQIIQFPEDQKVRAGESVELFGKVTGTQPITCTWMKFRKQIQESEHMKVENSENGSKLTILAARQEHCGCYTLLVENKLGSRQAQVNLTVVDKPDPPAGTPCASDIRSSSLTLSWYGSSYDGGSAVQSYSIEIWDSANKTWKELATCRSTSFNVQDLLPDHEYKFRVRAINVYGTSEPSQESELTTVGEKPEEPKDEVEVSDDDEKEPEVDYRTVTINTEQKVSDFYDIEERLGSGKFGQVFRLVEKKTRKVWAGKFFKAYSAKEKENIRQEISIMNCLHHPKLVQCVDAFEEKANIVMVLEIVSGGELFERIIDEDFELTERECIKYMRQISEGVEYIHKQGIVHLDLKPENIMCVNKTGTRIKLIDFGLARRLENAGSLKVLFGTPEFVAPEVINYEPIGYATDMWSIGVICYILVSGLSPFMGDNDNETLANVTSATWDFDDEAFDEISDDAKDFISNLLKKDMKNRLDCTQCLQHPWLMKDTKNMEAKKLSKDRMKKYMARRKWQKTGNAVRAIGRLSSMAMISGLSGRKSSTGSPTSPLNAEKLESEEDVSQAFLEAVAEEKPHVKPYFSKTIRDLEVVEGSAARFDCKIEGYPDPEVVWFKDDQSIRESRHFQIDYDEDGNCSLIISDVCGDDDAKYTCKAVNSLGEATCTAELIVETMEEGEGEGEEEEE

[27] = Half life in C57BL/6 mouse at 10 mg/kg, po measured upto 8 hrs by LC-MS/MS analysis; assay type: ADME, organism-based; conditions: in vivo
[28] = AUC (0-infinity) in C57BL/6 mouse at 5 mg/kg, iv measured upto 8 hrs by LC-MS/MS analysis; assay type: ADME, organism-based; parameters: route intravenous, dose 5 mg/kg, time <=8; conditions: in vivo
[29] = AUC (0-infinity) in C57BL/6 mouse at 10 mg/kg, po measured upto 8 hrs by LC-MS/MS analysis; assay type: ADME, organism-based; parameters: route oral, dose 10 mg/kg, time <=8; conditions: mouse, in vivo, 8 h

SMILES	Activity [1] [%]	Activity [2] [%]	Activity [3] [%]	Activity [4] [%]	Activity [5] [%]	Activity [6] [%]	Activity [7]	Activity [9] [%]	Activity [10] [%]	Activity [11] [%]	Activity [12]	Activity [13] [%]	Activity [15] [%]	Activity [16] [%]	Activity [17] [%]	Activity [18] [%]	other results
COc1ccc2c(c1)[nH]c1c(C)nccc12 [HARMINE]	93	141	82	113	210	107	Active	110	90	93	inactive	133	64	143	139	92	inhibition [8]: Active; inhibition [14]: Active
O=C(O)c1ccc2c(c1)nc(Nc1cccc(Cl)c1)c1ccncc12 [SILMITASERTIB]	103	137	103	127	871	150	Active	139	150	53	75%	85	54	85	201	80	inhibition [19]: Active; Activity [20]: 80%
CN1Cc2nn(C)c(C#N)c2-c2cnc3[nH]cc(c3c2)-c2cn(nc2C(F)(F)F)CCCC1=O							Non-Toxic										IC50 [21]: 354 nM; Cmax [22]: 11.6 µM; F [23]: 1.1%; clearance [24]: 167 mL/min/kg; half-life [25]: 0.3 h; IC50 [26]: 334 nM; half-life [27]: 2 h; AUC [28]: 504.9 ng·h/mL; AUC [29]: 23.6 ng·h/mL
